Shown are actives, neighbours in structure and some others; about 1.6% of the full set was active somewhere.
TDP2 inh: human TDP2 enzyme inhibitors, primary screen, biochemical, epi absorbance, recombinant enzyme; Tyrosyl-DNA phosphodiesterase 2 (Homo sapiens), O95551; T5PNP hydrolysis, p-nitrophenol absorbance 415 nm; inhibition, % at 12.8 µM; hit rate 0.34% among 370,000; AID 720702, 2013;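 active means inhibition above the mean of all tested compounds plus 3 SD, set per campaign, cut at about 25% in these data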;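 further: 0% = DMSO with enzyme and 100% = buffer with substrate but no TDP2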
Target sequence (O95551 whole entry, looked up): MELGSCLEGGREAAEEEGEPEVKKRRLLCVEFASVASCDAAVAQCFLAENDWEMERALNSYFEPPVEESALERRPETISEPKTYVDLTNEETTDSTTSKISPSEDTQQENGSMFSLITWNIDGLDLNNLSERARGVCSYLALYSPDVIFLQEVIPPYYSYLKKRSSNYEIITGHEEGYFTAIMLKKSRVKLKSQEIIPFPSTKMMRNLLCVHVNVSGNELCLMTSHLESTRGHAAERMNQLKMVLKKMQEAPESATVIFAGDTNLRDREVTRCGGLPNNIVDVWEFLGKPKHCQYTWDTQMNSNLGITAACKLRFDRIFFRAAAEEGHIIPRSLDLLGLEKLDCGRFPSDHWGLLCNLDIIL
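test system = human TDP2 enzyme | input = TDP2 enzyme at 120 nM final | medium = 50 mM Tris-HCl pH 7.5 with Mg2+, KCl, DTT, BSA | also added = T5PNP substrate, 5 mM | times = 2 h at 37 °C | technique = epi absorbance | benchmarks = high control without enzyme, low control DMSO plus TDP2 | replication = each compound tested once, singlicate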
MBD2 inh: inhibitors of MBD2 binding to methylated DNA, primary screen, biochemical, TR-FRET, DNA-binding domain, human | Methyl-CpG-binding domain protein 2 (Homo sapiens), Q9UBB5 | inhibition, % at 4.4 µM | MBD2 binding to methylated oligonucleotide | AID 686964, 2013 | hit rate 0.31% among 370,000; in the data active means inhibition above about 13%
LEDGF integ inh: blockers of LEDGF/p75-dependent integrase strand transfer – biochemical, TR-FRET, high throughput, primary screen. TR-FRET IN-LEDGF/p75 DNA integration, Eu/Cy5. inhibition, % at 3.7 µM. HIV-1 integrase (with human LEDGF/p75). hit rate 0.64% among 370,000;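 active means inhibition above the screen-wide mean plus 3 SD, cut at about 13% in these data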;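 further: signal is the Cy5 over europium emission ratio at 671 and 618 nm; 0% = plate median of compound wells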
UHRF1 MBD2 ctr: UHRF1 methylated DNA binding inhibitors, primary screen, counter-screen for MBD2 inhibitor project, biochemical, TR-FRET, human UHRF1, single concentration; UHRF1 binding to methylated oligo; inhibition, % at 4.4 µM; hit rate 0.75% among 370,000; AID 687016, 2013; in the data active means inhibition above about 21%;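 further: UHRF1 SRA domain binding a hemimethylated CpG hairpin DNA probe; 0% = median of test compound wells and 100% = reference inhibitor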
TDP2 confirm: human TDP2 enzyme inhibitors, retest, confirmation, biochemical, epi absorbance, recombinant enzyme; AID 743263, 2014; hit rate 22% among 1,100; inhibition, % at 12.8 µM; absorbance read-out; shares compounds with TDP2 inh; in the data active means inhibition above about 25%;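 further: 0% = vehicle with enzyme and 100% = no enzyme buffer only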
Numbers without * were called inactive; / = not tested or not shown.

SMILES	TDP2 inh	MBD2 inh	LEDGF integ inh	UHRF1 MBD2 ctr	TDP2 confirm
COc1ccc(CNC(=O)C2CCN(S(=O)(=O)N3CCC4(CC3)OCCO4)CC2)c(OC)c1	-10.8	0.3	-2.4	1.8	/
CCNc1nc(NCC)n2c(SCC(=O)Nc3cc(Cl)ccc3OC)nnc2n1	24.9*	0.6	0.1	1.6	-7.0
O=C1NC(=O)/C(=C/c2cccc3ccccc23)S1	0.8	-2.0	6.1	-3.1	/
COc1cc2c(cc1OC)C(=O)Cc1ccc3c(c1CN(C)CC2)OCO3	2.7	5.1	-1.9	0.8	/
CC(CN1CCN(Cc2ccccc2)CC1)c1ccccc1 (stereo not given)	25.6*	1.7	-0.2	-1.2	10.0
CC(=O)C1=C(O)C(=O)N(c2ccc(C(=O)O)cc2)C1c1ccc([N+](=O)[O-])cc1 (stereo not given)	6.4	-4.9	-0.6	-1.4	/
CCC(C(=O)Nc1ccccc1C(=O)N1CCCC1)N1C(=O)c2ccccc2C1=O (stereo not given)	-7.8	1.7	1.2	3.5	/
O=C(Nc1c(-c2ccc3c(c2)OCO3)[nH][nH]c1=O)c1ccccc1	68.2*	1.2	7.5	8.7	70.6*
Cc1ccc(CN2CCSCC2)cc1	26.0*	0.3	-2.6	0.4	7.8
COc1cccc(N2CC(NS(=O)(=O)c3cccnc3)CC2=O)c1 (stereo not given)	28.7*	-4.3	-0.7	-0.5	-4.7
COc1ccc(CNC(=O)c2ccc(CS(=O)(=O)c3ccccc3C)o2)cc1	25.7*	3.9	0.8	-1.4	4.8
O=C(NC(N1CCOCC1)C(Cl)(Cl)Cl)c1ccccc1Cl (stereo not given)	26.8*	1.9	-3.2	1.2	7.9
O=C(NCCCN1CCCC1=O)C(=O)Nc1cccc(F)c1	14.6	1.2	2.3	-1.4	/
N#Cc1ccccc1NC(=O)CSc1n[nH]c(-c2ccco2)n1	32.3*	2.7	-1.6	-6.8	-0.1
CC1=NN(c2ccc(C)c(C)c2)C(=O)/C1=C/c1ccc2c(c1)n(C)c(=O)n2C	52.8*	-4.1	0.5	2.9	31.4*
CC12COC3(C(=O)Nc4ccc(F)cc4)CC1CCC32C (stereo not given)	-9.2	0.9	-3.0	3.7	/
COC(=O)c1cccc(-n2nnnc2SCC(=O)Nc2nc3c(s2)CCCC3)c1	47.9*	4.7	2.0	2.2	-2.5
COc1cccc(-n2nnnc2SCC(=O)Nc2nc3c(s2)CCCC3)c1	5.1	1.3	0.1	1.0	/
Cc1[nH][nH]c(=O)c1C(c1c(C)[nH][nH]c1=O)c1cn(Cc2ccc(Cl)c(Cl)c2)c2ccccc12	44.1*	-0.9	4.7	17.6	27.1*
CC1CCCN(C(=O)C2COc3ccccc3O2)C1 (stereo not given)	0.1	0.6	-1.3	0.3	/
Cc1cccc(NC(=O)C(Cc2ccccc2)c2nn[nH]n2)c1C (stereo not given)	27.9*	2.9	-0.3	1.6	2.0
COc1ccc(OC)c2c1C(=O)c1ccccc1C2=O	56.0*	-1.7	6.9	-4.1	7.2
O=C(CCCC(=O)N/N=C\c1ccccn1)N/N=C\c1ccccn1	8.5	-5.0	-0.9	-1.9	/
CCc1ccc(CN(C)Cc2nc(-c3cccc(Cl)c3)no2)nc1	27.6*	0.8	5.4	-0.4	4.0
COc1cc(/C=C2/C(=O)N(c3ccc([N+](=O)[O-])cc3)N=C2N2CCOCC2)ccc1O	66.7*	-1.4	3.0	11.0	31.5*
SMILES	TDP2 inh	MBD2 inh	LEDGF integ inh	UHRF1 MBD2 ctr	TDP2 confirm
COCCCNC(=S)NNC(=O)c1ccccc1Br	-1.6	-2.2	-9.9	1.6	/
Cc1ccc(NC(=O)Cn2cc(C=O)c3ccccc32)cc1	-2.0	0.2	-1.5	-0.6	/
CN1CCN(S(=O)(=O)c2ccc(NC(=O)c3ccccc3F)cc2)CC1	25.2*	-0.9	-1.6	-0.2	4.0
CC1=NN(c2ccc(Cl)cc2)C(=O)C1	57.6*	2.6	2.4	15.7	6.4
CCC(=O)N(CC)C1=C(O)c2ccccc2C(=O)C1=O	28.8*	-8.4	3.7	-9.8	19.0
Nc1ccc(C(=O)C(=O)c2ccccc2)cc1	6.2	-5.4	5.3	-1.4	/
